These results are taken from ChEMBL document CHEMBL1126149, “Centrally acting alpha 1-adrenoceptor agonists based on hexahydronaphth[2,3-b]-1,4-oxazines and octahydrobenzo[g]quinolines” (1992).

Assay [1] deals with T1, Adrenergic receptor alpha-1 (Homo sapiens) (UniProt P35348+P25100+P35368). As to the kind of experiment: Alpha-1-adrenergic activity as efficacy in rabbit ear artery relative to noradrenaline. The class given is functional, tissue-based. The conditions noted are these: Oryctolagus cuniculus, target entry is the homologue from another species. An outline of the steps:
(§1)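 Isolated rabbit ear artery segment, circular smooth muscle tension measured isometrically; cocaine blocks neuronal uptake, rauwolscine blocks α2-receptors. Cumulative noradrenaline curve (10^-10–10^-5 M) sets the maximum, then after washout a cumulative curve for the test drug. pD2 = −log molar concentration giving 50% of NA maximum; efficacy = drug maximum relative to NA. n = 3-5.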

Assay [2] concerns the target T1, Adrenergic receptor alpha-1 (Homo sapiens). Nature of the assay: Alpha-1-adrenergic activity as potency in rabbit ear artery compared to noradrenaline. The class given is functional, tissue-based. The conditions noted are these: Oryctolagus cuniculus, target entry is the homologue from another species. The method in brief: as §1
Assay [3] is filed under the species Rattus norvegicus. Nature of the assay: Alpha-1/Alpha-2-agonistic activity by measuring their efficacy in pithed rat based on noradrenaline. The class given is functional. The method in brief: (§2)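 Pithed rats with jugular vein catheter for iv dosing and carotid catheter for arterial pressure, about 15 min equilibration. Single increasing iv doses are given and the rise in diastolic pressure is read to build a dose-response curve. pD2 is taken from that curve; efficacy is relative to noradrenaline. n = 3.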

For assay [4], the species on record is Rattus norvegicus. Nature of the assay: Change in blood pressure was reported in pithed rat. The class given is functional. The method in brief:
as §2

The species entered for assay [5] is Rattus norvegicus. As to the kind of experiment: Alpha-1/Alpha-2-agonistic activity by measuring their potency in pithed rat based on noradrenaline. The class given is functional. The method in brief: as §2
Assay [6] deals with T1, Adrenergic receptor alpha-1 (Homo sapiens). As to the kind of experiment: alpha-1-adrenergic activity by measuring their potency in rabbit ear artery based on noradrenaline. The class given is functional, tissue-based. The conditions noted are these: Oryctolagus cuniculus, target entry is the homologue from another species. An outline of the steps:
as §1

For assay [7], the species on record is Rattus norvegicus. Nature of the assay: alpha-1/alpha-2-agonistic activity by measuring their potency in pithed rat based on noradrenaline. The class given is functional. An outline of the steps: as §2
Assay [8] concerns the target T1, Adrenergic receptor alpha-1 (Homo sapiens). As to the kind of experiment: alpha-1-adrenergic activity by measuring their efficacy in rabbit ear artery based on noradrenaline. The class given is functional, tissue-based. The following applies: Oryctolagus cuniculus, target entry is the homologue from another species. The method in brief: as §1
The species entered for assay [9] is Rattus norvegicus. As to the kind of experiment: Alpha-1/alpha-2-agonistic activity by measuring their efficacy in pithed rat based on noradrenaline. The class given is functional. An outline of the steps: as §2
Assay [10] is filed under the species Rattus norvegicus. Nature of the assay: Alpha-1/alpha-2-agonistic activity by measuring their potency in pithed rat based on noradrenaline. The class given is functional. An outline of the steps:
as §2

For assay [11], the species on record is Rattus norvegicus. As to the kind of experiment: alpha-1/alpha-2-agonistic activity by measuring their efficacy in pithed rat based on noradrenaline. The class given is functional. An outline of the steps: as §2
Assay [12] deals with T1, Adrenergic receptor alpha-1 (Homo sapiens). The conditions noted are these: Oryctolagus cuniculus; Artery.
The target is the same in assay [13]. The following applies: Oryctolagus cuniculus; Artery. The source holds these as a separate data set.

Where only a bound is given, the exact number is not on record here.

For `CCC1CN(C)C2Cc3c(OC)ccc(SC)c3CC2O1` (centres undefined), the E was determined as 42 in assay [1] and 20 in the assay filed under Rattus norvegicus [3]. Moreover, the pD2 was 5.35 in assay [2] and 6.1 in the assay listed under Rattus norvegicus [5]. Besides, the “Increase in blood pressure (P/R)” value in the assay filed under Rattus norvegicus [4] is reported as 0%.

As to `COc1ccc(SC)c2c1CC1C(C2)OC(C)CN1C` (centres undefined), the pD2 was 5.83 in [6] and under 4 in the assay filed under Rattus norvegicus [7]. The compound further registered an E in assay [1] of 67.

As for `CCN1CC(C)OC2Cc3c(SC)ccc(OC)c3CC21` (centres undefined), the E in assay [1] is 93; in the assay listed under Rattus norvegicus [3] it was 29. Besides, the pD2 in [2] is 6.47; in the assay filed under Rattus norvegicus [5], 6.45. Also, in the assay filed under Rattus norvegicus [4], the “Increase in blood pressure (P/R)” value is given as -34%.

With `COc1ccc(SC)c2c1C[C@H]1[C@@H](C2)OCCN1C` (stereo in doubt; 14) [listing 1 of 2 here], the pD2 in assay [6] is 7.5. In assay [8], this compound yielded an E of 110.

In the assay filed under Rattus norvegicus [3], `COc1ccc(SC)c2c1CC1C(CCCN1C)C2` (stereo in doubt; trans) had an E of 72. Further, in the assay filed under Rattus norvegicus [4], the “Increase in blood pressure (P/R)” value was -79%. The compound further gave a pD2 in the assay listed under Rattus norvegicus [5] of 6.92.

As to `CCN1CCOC2Cc3c(SC)ccc(OC)c3CC21` (centres undefined), the E in assay [1] was found to be 98; in the assay filed under Rattus norvegicus [3], 79. Also, the pD2 turned out to be 7.42 in [2] and 6.84 in the assay listed under Rattus norvegicus [5]. Further, the “Increase in blood pressure (P/R)” value in the assay listed under Rattus norvegicus [4] is -84%.

In the case of `COc1ccc(SC)c2c1C[C@H]1[C@@H](C2)OCCN1C` (stereo in doubt; 15) [listing 1 of 2 here], in assay [1], the E was found to be 100. In addition, the pD2 in assay [2] was found to be 5.4.

As for `COc1ccc(SC)c2c1C[C@@H](N)CC2`, the E amounted to 98 in assay [1] and 73 in the assay listed under Rattus norvegicus [3]. The pD2 in assay [2] came out at 7.48; in the assay filed under Rattus norvegicus [5], 7.92. In the assay listed under Rattus norvegicus [4], the “Increase in blood pressure (P/R)” value is -94%.

Turning to `COc1ccc(SC)c2c1CC1C(CCCN1C)C2` (stereo in doubt; cis) [listing 1 of 2 here], in [2], the pD2 was under 4.

For the compound `COc1ccc(SC)c2c1CC1C(CCCN1C)C2` (stereo in doubt; 33) [listing 1 of 2 here], the E in the assay filed under Rattus norvegicus [3] amounted to 85. For the same compound, the “Increase in blood pressure (P/R)” value in the assay filed under Rattus norvegicus [4] is listed as -87%. In the assay listed under Rattus norvegicus [5], this compound gave a pD2 of 7.36.

In the case of `COc1ccc(SC)c2c1CC1C(CCCN1C)C2` (stereo in doubt; cis) [listing 2 of 2 here], in the assay filed under Rattus norvegicus [5], the pD2 is listed as under 4.

As to `CCSc1ccc(OC)c2c1CC1CCCN(C)C1C2` (stereo in doubt; 31) [listing 1 of 2 here], the E in the assay filed under Rattus norvegicus [3] is listed as 80. Moreover, the “Increase in blood pressure (P/R)” value in the assay filed under Rattus norvegicus [4] is -93%. Also, the pD2 in the assay listed under Rattus norvegicus [5] is on record as 6.68.

Consider `CCCN1CCOC2Cc3c(SC)ccc(OC)c3CC21` (centres undefined), for which the figures for the E (in assay [1]; in the assay listed under Rattus norvegicus [3]) were 98 and 38, respectively. In addition, the results for the pD2 (in [2]; in the assay listed under Rattus norvegicus [5]) were 6.78 and 6.18, respectively. Moreover, the “Increase in blood pressure (P/R)” value in the assay filed under Rattus norvegicus [4] is -76%.

On to `COc1ccc([N+](=O)[O-])c2c1CC1C(C2)OCCN1C` (centres undefined), for which the pD2 in assay [6] is 5.45; in the assay filed under Rattus norvegicus [7], 6. The E is 85 in assay [1] and 17 in the assay filed under Rattus norvegicus [9]. Further, in the assay listed under Rattus norvegicus [4], the “Increase in blood pressure (P/R)” value is listed as -22%.

On to `COc1ccc(Cl)c2c1CC1C(C2)OCCN1C` (centres undefined), for which the figures for the E (in assay [1]; in the assay filed under Rattus norvegicus [3]) were 89 and 40, respectively. Besides, the figures for the pD2 (in assay [2]; in the assay filed under Rattus norvegicus [10]) were 5.97 and 5.89, respectively. In addition, in the assay filed under Rattus norvegicus [4], the “Increase in blood pressure (P/R)” value is reported as -5%.

In the case of `COc1ccc(SC)c2c1C[C@H]1[C@@H](C2)OCCN1C` (stereo in doubt; 14) [listing 2 of 2 here], the E in the assay listed under Rattus norvegicus [11] was 76. Besides, the “Increase in blood pressure (P/R)” value in the assay listed under Rattus norvegicus [4] is -79%. This compound registered a pD2 in the assay listed under Rattus norvegicus [7] of 6.74.

In [2], `CCSc1ccc(OC)c2c1CC1CCCN(C)C1C2` (stereo in doubt) [listing 1 of 2 here] displayed a pD2 of under 4.

For the compound `COc1ccc(SC)c2c1CC1C(CCCN1C)C2` (stereo in doubt; 33) [listing 2 of 2 here], the E in [1] came out at 109. Besides, the pD2 in assay [2] came to 8.4.

Consider `CCSc1ccc(OC)c2c1CC1OCCN(C)C1C2` (centres undefined), for which the pD2 in assay [6] was determined as 8.2; in the assay filed under Rattus norvegicus [7] it was 6.48. Further, the E came to 95 in assay [1] and 86 in the assay listed under Rattus norvegicus [9]. For the same compound, the “Increase in blood pressure (P/R)” value in the assay listed under Rattus norvegicus [4] is reported as -80%.

As for `CCSc1ccc(OC)c2c1CC1CCCN(C)C1C2` (stereo in doubt; 31) [listing 2 of 2 here], in assay [1], the E came out at 97. Also, the pD2 in assay [2] was found to be 6.46.

With `COc1ccc(SC)c2c1C[C@H]1[C@@H](C2)OCCN1C` (stereo in doubt; 15) [listing 2 of 2 here], the E in the assay filed under Rattus norvegicus [3] was 23. For the same compound, the “Increase in blood pressure (P/R)” value in the assay listed under Rattus norvegicus [4] is reported as -40%. The pD2 in the assay listed under Rattus norvegicus [5] came out at 6.19.

In the assay listed under Rattus norvegicus [3], `CCSc1ccc(OC)c2c1CC1CCCN(C)C1C2` (stereo in doubt) [listing 2 of 2 here] returned an E of 18. In addition, in the assay filed under Rattus norvegicus [4], the “Increase in blood pressure (P/R)” value was -25%. For the same compound, the pD2 in the assay listed under Rattus norvegicus [5] turned out to be 6.12.

In turn, `NC[C@H](O)c1ccc(O)c(O)c1` returned a PD2 in assay [12] of 7.7. Moreover, the E in [13] is 100.
